# In the library only some 2.9% were active in any assay of this set; here they are far more common.
# MEKK3 PB1 HTS = modulators of MEKK3-MEK5 PB1 binding, primary screen, biochemical, wildtype MEKK3, multiplex bead flow cytometry, Alexa488-MEK5 | bead-based flow cytometry, Alexa488-MEK5 binding to MEKK3; actives lie on both sides; 0 = blocked by unlabeled MEK5, 100 = vehicle | binding response (% of control), % at 10 µM | 290,000 tested, 1.4% active;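 active = binding response more than 3 SD above or below the average of its plate-row segment, actives on both sides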;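 note: Alexa488 bead fluorescence after subtracting the streptavidin-only scavenger bead signal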
# ATG4B inhibitor = ATG4B protease inhibitors, primary screen, biochemical, fluorescence, uHTS; Cysteine protease ATG4B (Homo sapiens), Q9Y4P1; ATG4B cleavage of LC3-PLA2, NBD-HPC fluorescence, 1 h; inhibition, % at 8.33 µM; 340,000 tested, 0.51% active; AID 504462, 2011; in the data active = inhibition above about 40%
# MEKK2 WT-MEK5 = modulators of MEK5 binding to wildtype MEKK2, primary screen, biochemical, multiplex bead flow cytometry, Alexa488-MEK5; binding response (% of control), % at 10 µM; Alexa488-MEK5 binding to MEKK2 WT; actives lie on both sides; 290,000 tested, 1.1% active; Mitogen-activated protein kinase kinase kinase 2 (Homo sapiens), Q9Y2U5; in the data active = binding response below about 67% or above about 130%
# B2AR ag = beta2AR agonists driving receptor internalization, primary screen, cell-based, FAP fluorogen, flow cytometry; Beta-2 adrenergic receptor (Homo sapiens), P07550; Am2.2-beta2AR cells; response, % (concentration not given with the values); 340,000 tested, 0.43% active; AID 504454, 2011;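 active = response above a set limit, near 3 SD of response in nonfluorescent compounds, cut at about 42% in these data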
# Target sequence (P07550 whole entry, looked up): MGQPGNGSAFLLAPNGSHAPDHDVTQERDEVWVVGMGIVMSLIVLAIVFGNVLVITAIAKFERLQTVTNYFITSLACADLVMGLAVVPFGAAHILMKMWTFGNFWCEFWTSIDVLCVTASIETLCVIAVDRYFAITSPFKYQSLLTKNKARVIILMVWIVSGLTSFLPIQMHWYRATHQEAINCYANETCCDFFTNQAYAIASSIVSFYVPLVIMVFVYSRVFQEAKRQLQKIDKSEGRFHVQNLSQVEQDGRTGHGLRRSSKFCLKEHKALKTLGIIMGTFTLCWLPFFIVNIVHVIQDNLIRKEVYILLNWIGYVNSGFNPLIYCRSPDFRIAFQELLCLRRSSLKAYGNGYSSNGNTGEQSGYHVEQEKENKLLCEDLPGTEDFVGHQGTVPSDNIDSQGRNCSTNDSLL
# MEKK2mut PB1 HTS = MEK5 binding signal on mutant MEKK2 PB1, primary screen, biochemical, multiplex bead flow cytometry, Alexa488-MEK5; AID 1530, 2009; percent response, % at 10 µM; Alexa488-MEK5 binding to MEKK2 mutant; 290,000 tested, 0.35% active; in the data active = percent response above about 24%, passing the limit was not always enough
# Dynein cargo inh = inhibitors of GR-EGFP nuclear translocation, primary screen, dynein cargo transport inhibitor project, imaging, high-content, 3617.4 mouse cells; test concentration mostly 20 µM; stimulated with dexamethasone, 1 µM; stronger effect = lower value; z-score, hits read low; 220,000 tested, 0.47% active; AID 1381, 2008;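 active = plate z-score of nuclear minus cytoplasmic receptor signal below a set negative limit, without overly bright fluorescence or cell loss, cut at about -3.5 in these data, passing the limit was not always enough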;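 note: z-score of nuclear minus cytoplasmic ring GR-EGFP intensity difference per well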
#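 Buffer or medium: tet-free medium with charcoal-stripped serum / Also added: dexamethasone agonist, 1.0 µM final, for 30 min / Timing: induction 48 h, compound 1 h, agonist 30 min / Measured by: high-content fluorescence imaging after fixation / Read-out: nuclear-to-cytoplasmic GR-EGFP distribution per well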
# MEKK2wt confirm = modulators of MEK5 binding to wildtype MEKK2, confirmation, biochemical, single concentration, multiplex bead flow cytometry | shares compounds with MEKK3 PB1 HTS | Alexa488-MEK5 binding to MEKK2 WT; actives lie on both sides | binding response (% of control), % at 10 µM | 5,900 tested, 2.4% active; in the data active = binding response below about 16% or above about 210%; inactive = in between
# MEKK2mut-MEK5 = mutant MEKK2 PB1-MEK5 binding signal retest – biochemical, single concentration, multiplex bead flow cytometry, confirmation | AID 1893, 2009 | Alexa488-MEK5 binding to MEKK2 mutant | 5,900 tested, 2% active | shares compounds with MEKK3 PB1 HTS | percent response, % at 10 µM; in the data active = percent response mostly above about 71%, no sharp cut-off; inactive = mostly below about 38%;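 note: higher means compound restores mutant binding toward wildtype level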
# MEKK3-MEK5 inh = MEKK3 wild-type PB1 binding to MEK5, inhibitors, confirmation, biochemical, bead multiplex flow cytometry, single concentration, wildtype; shares compounds with MEKK3 PB1 HTS; Alexa488-MEK5 binding to MEKK3; stronger effect = lower value; binding response (% of control), % at 10 µM; 5,900 tested, 1.8% active;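 active = binding response below 72% of control, or above a set upper limit, though filed actives all read lower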;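 note: 100% = DMSO only wells and 0% = binding blocked by excess unlabeled MEK5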
# * hit, by the source's call; . = no result given; [ ] = another dose, or the depositor's remark.
SMILES,MEKK3 PB1 HTS,ATG4B inhibitor,MEKK2 WT-MEK5,B2AR ag,MEKK2mut PB1 HTS,Dynein cargo inh,MEKK2wt confirm,MEKK2mut-MEK5,MEKK3-MEK5 inh
Cc1ccc(-n2nnnc2SCC(=O)N2CCc3ccccc3C2)cc1,105,36,100,-25,3,-0.037,.,.,.
O=C(C1CCCN(c2ncnc3c2nc2n3CCCCC2)C1)N1CCN(c2ccc(Cl)cc2)CC1 (stereo not drawn),100,8,97,13,-11,.,.,.,.
Cc1onc(-c2c(F)cccc2Cl)c1-c1nnc(-c2cccc3ccccc23)o1,102,-8,102,-6,0,1.1,.,.,.
Nc1nncn1C(=O)CCCN1C(=O)c2ccccc2C1=O,122*,-6,121,-6,5,-0.28,107,5,101
CC1=CC(=O)C(C(C)C)=C/C1=N/OC(=O)c1cccc([N+](=O)[O-])c1,100,3,100,1,-1,-0.76,.,.,.
O=C(COc1ccc2cc(-c3ccccc3)c(=O)oc2c1)NCC1CCC(C(=O)O)CC1 (stereo not drawn),105,-16,105,1,7,.,.,.,.
CCN(CC)c1ccc(C(=O)NNC(=O)CCl)cc1,42*[inhibitor],8,46*[inhibitor],3,-18,3.2,105,5,106
O=S(=O)(Nc1nccs1)c1ccc(Cl)cc1,81,5,91,4,-7,0.8,.,.,.
Cc1nc(Cl)c(C(=O)NC(=O)NCc2ccccc2)c(C)c1Cl,142*,-4,107,2,1,-0.84,97,-6,100
Cc1nc2c3ccccc3nc(SCC(=O)c3ccc(Cl)cc3)n2n1,129*,-6,100,-8,-1,1.3,103,1,107
CC(=O)Nc1ccc(NC(=O)CSc2ncc(C(=O)Nc3ccc(Cl)cc3)c(=O)n2C)cc1,.,-5,.,29,.,.,.,.,.
COc1ccccc1NS(=O)(=O)c1cc(NC(=O)CCC(=O)c2cccs2)ccc1Cl,147*,-9,108,3,0,-0.28,99,-6,97
Cc1cccc(N(Cc2cc3ccc(C)cc3[nH]c2=O)C(=O)c2ccco2)c1,133*,2,125,-6,25,0.095,101,-2,103
Cc1[nH]c2ccccc2c1C(=O)COc1ccccc1,142*,-2,118,0,1,-0.31,102,3,101
CCOC(=O)C1(CCCc2ccccc2)CCN(C(=O)c2ccoc2)CC1,102,7,98,6,8,-0.48,.,.,.
CCN(CC)CCNC(=O)c1cc2c(-c3ccc(Cl)cc3)nn(C)c2s1,109,-7,191*,9,21,-0.82,155,26,103
CC(=O)N=c1c(C#N)cc2c(=O)n3cccc(C)c3nc2n1CCCOC(C)C,67,0,46*[inhibitor],-3,-27,-0.42,101,-7,98
O=C(Cc1ccc(-n2c(=S)[nH]c3ccccc3c2=O)cc1)N1CCN(c2ccccc2)CC1,100,0,102,-22,1,-0.094,.,.,.
CCN(C(=O)c1ccc2c(=O)n3c(nc2c1)CCCCC3)c1cc(OC)ccc1OC,101,11,100,-6,-5,.,.,.,.
